Measured values: ChEMBL document CHEMBL1155465, “"Viologen" dendrimers as antiviral agents: the effect of charge number and distance” (J Med Chem, 2010)
≈ marks a conversion by molar mass, not a printed value.

Assays:
[1] = Selectivity index, ratio of CC50 for human MT4 cells to EC50 for HIV1 3B; format: toxicity, cell-based; settings: read-out: Ratio CC50/EC50
Procedure, shortened: (§1)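 MT-4 cells in RPMI 1640 with 10% heat-inactivated FCS, 2 mM L-glutamine, 0.1% bicarbonate and gentamicin, seeded at 6 × 10⁵ cells/mL final with virus or mock infection. Viability read by MTT after 5 days at 540 and 690 nm, using the median OD of three wells. CC50 is 50% loss of mock-infected OD540. EC50 is 50% inhibition of virus-induced CPE. SI = CC50/EC50. Mean ± SD of ≥2 experiments.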

[2] = tested on: Vesicular stomatitis virus; assay: Antiviral activity against VSV infected in human E6SM cell assessed as inhibition of virus-induced cytopathicity; format: functional, organism-based
[3] = Cytotoxicity against human HeLa cells by MTT assay; format: cell-based
[4] = tested on: Simian immunodeficiency virus; assay: Antiviral activity against SIV MAC251 infected in human MT4 cells after 5 days by MTT assay; format: functional, organism-based; settings: MAC251, MT4, 120 h; procedure, shortened: as §1
Reovirus sp. = assay: Antiviral activity against Reovirus infected in african green monkey Vero cells assessed as inhibition of virus-induced cytopathicity; format: functional, organism-based
Vaccinia virus = assay: Antiviral activity against Vaccina virus infected in human E6SM cell assessed as inhibition of virus-induced cytopathicity; format: functional, organism-based; settings: Orthopoxvirus vaccinia
Human respirovirus 3 = assay: Antiviral activity against Parainfluenza virus 3 infected in african green monkey Vero cells assessed as inhibition of virus-induced cytopathicity; format: functional, organism-based; settings: Human respirovirus 3, Vero
[5] = tested on: Human immunodeficiency virus 1; assay: Antiviral activity against HIV1 3B infected in human PBMC assessed as inhibition of viral p24 antigen production by ELISA; format: functional, organism-based; settings: Human immunodeficiency virus 1, 3B
Procedure, shortened: (§2)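 PBMCs infected with HIV-1 IIIB and cultured with a range of compound concentrations. EC50 is 50% inhibition of supernatant p24 core antigen (ELISA) relative to drug-free culture. CC50 is 50% reduction in cell viability. SI = CC50/EC50. Mean ± SD of ≥2 experiments.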

Human alphaherpesvirus 2 = assay: Antiviral activity against HSV2 G infected in human E6SM cell assessed as inhibition of virus-induced cytopathicity; format: functional, organism-based; settings: Human alphaherpesvirus 2, strain G
[6] = tested on: Vesicular stomatitis virus; assay: Antiviral activity against VSV infected in human HeLa cell assessed as inhibition of virus-induced cytopathicity; format: functional, organism-based
[7] = tested on: Respiratory syncytial virus; assay: Antiviral activity against RSV infected in human HeLa cell assessed as inhibition of virus-induced cytopathicity; format: functional, organism-based
Human alphaherpesvirus 1 [8] = assay: Antiviral activity against TK-deficient acyclovir-resistant HSV1 KOS infected in human E6SM cell assessed as inhibition of virus-induced cytopathicity; format: functional, organism-based; settings: Human alphaherpesvirus 1, KOS
Human alphaherpesvirus 1 [9] = assay: Antiviral activity against HSV1 KOS infected in human E6SM cell assessed as inhibition of virus-induced cytopathicity; format: functional, organism-based; settings: Human alphaherpesvirus 1, KOS
Sindbis virus = assay: Antiviral activity against Sindbis virus infected in african green monkey Vero cells assessed as inhibition of virus-induced cytopathicity; format: functional, organism-based
[10] = Selectivity index, ratio of CC50 for human PBMC to EC50 for HIV1 3B; procedure, shortened: as §2
Punta Toro virus = assay: Antiviral activity against Punta Toro virus infected in african green monkey Vero cells assessed as inhibition of virus-induced cytopathicity; format: functional, organism-based
[11] = tested on: Human immunodeficiency virus 1; assay: Antiviral activity against HIV1 3B infected in human MT4 cells after 5 days by MTT assay; format: functional, organism-based; settings: Human immunodeficiency virus 1, 3B, MT4, 120 h; procedure, shortened: as §1
[12] = Cytotoxicity against human MT4 cells after 5 days by MTT assay; format: cell-based; procedure, shortened: as §1
[13] = tested on: Human immunodeficiency virus 2; assay: Antiviral activity against HIV2 ROD infected in human MT4 cells after 5 days by MTT assay; format: functional, organism-based; settings: Human immunodeficiency virus 2, ISOLATE ROD, MT4, 120 h; procedure, shortened: as §1
[14] = Cytotoxicity against human E6SM cells by MTT assay; format: cell-based
[15] = tested on: Human immunodeficiency virus; assay: Antiviral activity against HIV SO6141 infected in human MT4 cells after 5 days by MTT assay; format: functional, organism-based; settings: Human immunodeficiency virus 1, SO6141, MT4, 120 h; procedure, shortened: as §1
[16] = Cytotoxicity against human PBMC after 5 days by MTT assay; format: cell-based; procedure, shortened: as §2
[17] = Cytotoxicity against african green monkey Vero cells by MTT assay; format: cell-based; settings: chlorocebus sabaeus
[18] = tested on: Human immunodeficiency virus 1; assay: Antiviral activity against HIV1 3B infected in human MT4 cells assessed as time-of-addition prolongation at 0.5 ug/ml after 31 hrs post infection by ELISA; format: functional
Procedure, shortened: (§3)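 Time-of-addition: MT-4 cells infected with HIV-1 IIIB at moi 0.5 for a 1 h adsorption, then plated at 45000 cells/well at 37 °C. Compound added at 0, 1, 2, 3, 4, 5, 6, 7, 8, 24 or 25 h post-infection. Supernatant p24 antigen measured by ELISA at 31 h post-infection.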

[19] = tested on: Human immunodeficiency virus; assay: Antiviral activity against HIV S056 infected in human A72 Jurkat cells assessed as inhibition of GFP expression after 48 hrs by flow cytometry; format: functional, organism-based; settings: Human immunodeficiency virus 1, S056, Jurkat
Procedure, shortened: (§4)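 Acutely infected A72 Jurkat cells. EC50 (μg/mL) is the concentration giving 50% inhibition of GFP expression relative to drug-free infection. CC50 is 50% reduction in cell viability. SI = CC50/EC50. Mean ± SD of ≥2 experiments.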

[20] = tested on: Human immunodeficiency virus; assay: Antiviral activity against AZT-resistant HIV infected in human A72 Jurkat cells assessed as inhibition of GFP expression after 48 hrs by flow cytometry; format: functional, organism-based; settings: Human immunodeficiency virus 1, Jurkat; procedure, shortened: as §4
[21] = tested on: Human immunodeficiency virus 2; assay: Antiviral activity against HIV2 ROD infected in human A72 Jurkat cells assessed as inhibition of GFP expression after 48 hrs by flow cytometry; format: functional, organism-based; settings: Human immunodeficiency virus 2, ISOLATE ROD; procedure, shortened: as §4
[22] = Selectivity index, ratio of CC50 for human Jurkat A72 cells to EC50 for HIV1 3B; format: toxicity, cell-based; procedure, shortened: as §4
[23] = tested on: Human immunodeficiency virus 1; assay: Antiviral activity against HIV1 3B infected in human MT4 cells assessed as time-of-addition prolongation at 2 ug/ml after 31 hrs post infection by ELISA; format: functional; procedure, shortened: as §3
[24] = tested on: Human immunodeficiency virus; assay: Antiviral activity against HIV S067 infected in human A72 Jurkat cells assessed as inhibition of GFP expression after 48 hrs by flow cytometry; format: functional, organism-based; settings: Human immunodeficiency virus 1, S067, Jurkat; procedure, shortened: as §4
[25] = Cytotoxicity against human Jurkat A72 cells by MTT assay; format: cell-based; procedure, shortened: as §4
[26] = tested on: Human immunodeficiency virus 1; assay: Antiviral activity against HIV1 NL4-3 infected in human A72 Jurkat cells assessed as inhibition of GFP expression after 48 hrs by flow cytometry; format: functional, organism-based; settings: Human immunodeficiency virus 1, NL4-3, Jurkat; procedure, shortened: as §4
[27] = tested on: Human immunodeficiency virus; assay: Antiviral activity against HIV S07 infected in human A72 Jurkat cells assessed as inhibition of GFP expression after 48 hrs by flow cytometry; format: functional, organism-based; settings: Human immunodeficiency virus 1, S07, Jurkat; procedure, shortened: as §4
[28] = tested on: Human immunodeficiency virus 1; assay: Antiviral activity against HIV1 3B infected in human A72 Jurkat cells assessed as inhibition of GFP expression after 48 hrs by flow cytometry; format: functional, organism-based; settings: Human immunodeficiency virus 1, 3B; procedure, shortened: as §4

CC[n+]1ccc(-c2cc[n+](Cc3cc(C[n+]4ccc(-c5cc[n+](CC)cc5)cc4)cc(C[n+]4ccc(-c5cc[n+](Cc6cc(C[n+]7ccc(-c8cc[n+](Cc9cc(C[n+]%10ccc(-c%11cc[n+](CC)cc%11)cc%10)cc(C[n+]%10ccc(-c%11cc[n+](CC)cc%11)cc%10)c9)cc8)cc7)cc(-[n+]7ccc(-c8cc[n+](-c9cc(C[n+]%10ccc(-c%11cc[n+](Cc%12cc(C[n+]%13ccc(-c%14cc[n+](CC)cc%14)cc%13)cc(C[n+]%13ccc(-c%14cc[n+](CC)cc%14)cc%13)c%12)cc%11)cc%10)cc(C[n+]%10ccc(-c%11cc[n+](Cc%12cc(C[n+]%13ccc(-c%14cc[n+](CC)cc%14)cc%13)cc(C[n+]%13ccc(-c%14cc[n+](CC)cc%14)cc%13)c%12)cc%11)cc%10)c9)cc8)cc7)c6)cc5)cc4)c3)cc2)cc1.F[P-](F)(F)(F)(F)F.F[P-](F)(F)(F)(F)F.F[P-](F)(F)(F)(F)F.F[P-](F)(F)(F)(F)F.F[P-](F)(F)(F)(F)F.F[P-](F)(F)(F)(F)F.F[P-](F)(F)(F)(F)F.F[P-](F)(F)(F)(F)F.F[P-](F)(F)(F)(F)F.F[P-](F)(F)(F)(F)F.F[P-](F)(F)(F)(F)F.F[P-](F)(F)(F)(F)F.F[P-](F)(F)(F)(F)F.F[P-](F)(F)(F)(F)F.F[P-](F)(F)(F)(F)F.F[P-](F)(F)(F)(F)F.F[P-](F)(F)(F)(F)F.F[P-](F)(F)(F)(F)F.F[P-](F)(F)(F)(F)F.F[P-](F)(F)(F)(F)F.F[P-](F)(F)(F)(F)F.F[P-](F)(F)(F)(F)F.F[P-](F)(F)(F)(F)F.F[P-](F)(F)(F)(F)F.F[P-](F)(F)(F)(F)F.F[P-](F)(F)(F)(F)F
selectivity ratio [1]: 13.3
EC50 [2]: > 50 µg/mL
MCC [3]: > 50 µg/mL
EC50 [4]: ≥ 0.49 µM
EC50 (Reovirus sp.): > 50 µg/mL
EC50 (Vaccinia virus): > 50 µg/mL
EC50 (Human respirovirus 3): > 50 µg/mL
EC50 [5]: > 0.52 µg/mL
EC50 (Human alphaherpesvirus 2): 50 µg/mL
EC50 [6]: > 50 µg/mL
EC50 [7]: 50 µg/mL
EC50 (Human alphaherpesvirus 1 [8]): 30 µg/mL
EC50 (Human alphaherpesvirus 1 [9]): 6 µg/mL
EC50 (Sindbis virus): > 50 µg/mL
Ratio CC50/EC50 [10]: <1
EC50 (Punta Toro virus): > 50 µg/mL
EC50 [11]: 1.4 µM
CC50 at 120 h [12]: > 18.6 µM
EC50 [13]: 9.82 µM
MCC [14]: > 50 µg/mL
EC50 [15]: 1.23 µM
CC50 at 120 h [16]: 0.52 µg/mL
MCC [17]: > 50 µg/mL

Cc1cn([C@H]2C[C@H](N=[N+]=[N-])[C@@H](CO)O2)c(=O)[nH]c1=O [ZIDOVUDINE]
Time [18]: 5 h

Cc1ccnc2c1NC(=O)c1cccnc1N2C1CC1 [NEVIRAPINE]
EC50 [19]: < 0.2 µg/mL
EC50 [20]: 0.005 µg/mL (≈ 0.0188 µM)
EC50 [21]: > 2 µg/mL
selectivity ratio [22]: > 250
Time [23]: 10 h
EC50 [24]: 0.016 µg/mL (≈ 0.0601 µM)
CC50 [25]: > 2 µg/mL
EC50 [26]: 0.008 µg/mL (≈ 0.03 µM)
EC50 [27]: 0.012 µg/mL (≈ 0.0451 µM)
EC50 [28]: 0.008 µg/mL (≈ 0.03 µM)

NC(=O)c1ncn([C@@H]2O[C@H](CO)[C@@H](O)[C@H]2O)n1 [RIBAVIRIN]
EC50 [2]: > 400 µg/mL
MCC [3]: > 400 µg/mL
EC50 (Reovirus sp.): 80 µg/mL (≈ 328 µM)
EC50 (Vaccinia virus): 48 µg/mL (≈ 197 µM)
EC50 (Human alphaherpesvirus 2): > 400 µg/mL
EC50 [6]: 48 µg/mL (≈ 197 µM)
EC50 (Human alphaherpesvirus 1 [8]): > 400 µg/mL
EC50 (Human alphaherpesvirus 1 [9]): > 400 µg/mL
EC50 (Sindbis virus): > 400 µg/mL
MCC [14]: > 400 µg/mL
MCC [17]: > 400 µg/mL
